Results on two molecules are retold here after ChEMBL document CHEMBL4350976, “Sequence modification of heptapeptide selected by phage display as homing device for HT-29 colon cancer cells to improve the anti-tumour activity of drug delivery systems” (Eur J Med Chem, 2019).

Where a SMILES comes first, the peptide text is derived from it. The star is where a group is joined. X1 = COc1cccc2c1C(=O)c1c(O)c3c(c(O)c1C2=O)C[C@@](O)(/C(C)=N/OCC(=O)*)C[C@@H]3O[C@H]1C[C@H](N)[C@H](O)[C@H](C)O1

Data set [1] can be described thus: Drug uptake in human HT-29 cells at 50 uM after 90 mins by fluorescence based confocal microscopic analysis. Type of data set: ADME, cell-based. Conditions: ht-29, 1.5 h; call rule not given here. The procedure, abridged:
(§1)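 HT-29 cells were incubated with 50 µM compound in RPMI for 90 min. Imaging was by confocal microscopy, with Dau detected at 550–600 nm emission.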

Data set [2] can be described thus: Retention time of the compound using 0.1% TFA in water and 0.1% TFA in acetonitrile-water (80:20 v/v) as eluents by RP-HPLC analysis. The class given is physicochemical. An outline of the steps:
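Analytical RP-HPLC. Eluent A was 0.1% TFA in water and eluent B was 0.1% TFA in acetonitrile-water (80:20, v/v). Gradient: 0% B held to 5 min, then to 90% B at 50 min. Flow 1 mL/min, detection at 220 nm. The column was a Phenomenex Aeris Peptide XB-C18 (250×4.6 mm, 3.6 μm) or a Nucleosil C18 (5 μm, 100 Å, 250×4.6 mm), depending on the conjugate series.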

Another data set deals with HT-29. Put plainly: Cytostatic activity against human HT-29 cells preincubated for 24 hrs under serum free condition followed by compound washout and further incubation for 48 hrs in presence of serum by MTT assay. The class given is functional, cell-based. An outline of the steps: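 HT-29 cells were exposed to the compound for 24 h, washed, and kept a further 48 h. Viability was read by MTT. Absorbances were normalized to untreated controls and fitted by nonlinear regression to dose-response curves to give IC50.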

The nature of data set [3]: Stability in 2.5% fetal bovine serum containing medium assessed as drug decomposition measured as Dau=Aoa-LR-OH and H-RYVHLPYAT-NH2 metabolite formation with loss of sugar content at 30 uM measured after 24 hrs by LC/MS analysis. Type of data set: ADME, cell-free, Bos taurus. The conditions noted are these: cattle. The procedure, abridged:
(§2)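 Conjugates (30 μM) were incubated at 37 °C in medium containing 2.5% FBS. Samples were taken at 0, 3, 6 and 24 h, quenched with acetic acid, lyophilised, desalted on C18 spin columns and analysed by LC-MS. Cleavage products were identified by mass.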

Data set [4] can be described thus: Stability in serum free medium at 30 uM incubated for 3 hrs by LC/MS analysis. An outline of the steps: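 Conjugates (30 μM) were incubated at 37 °C in serum-free medium. Samples were taken at 0 and 3 h, quenched with acetic acid, lyophilised, desalted on C18 spin columns and analysed by LC-MS.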
Data set [5] is described as follows: Drug uptake in human HT-29 cells at 100 uM incubated for 3 hrs by flow cytometry. Type of data set: ADME, cell-based. The conditions noted are these: ht-29, 3 h. The procedure, abridged: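 HT-29 cells were exposed to 100 µM conjugate for 3 h. Flow cytometry recorded the percentage of Dau-positive cells and the mean fluorescence intensity, in duplicate.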
A general note: A flow cytometer gives signals particle by particle.

Data set [6] in a line: Aqueous solubility of compound in water. The class given is physicochemical. The conditions noted are these: buffer.
Data set [7] can be described thus: Stability in 2.5% fetal bovine serum containing medium at 30 uM measured after 24 hrs by LC/MS analysis. Type of data set: ADME, cell-free, Bos taurus. The conditions noted are these: cattle. The procedure, abridged: as §2
Data set [8] can be described thus: Drug uptake in cytoplasm of living human HT-29 cells at 50 uM after 90 mins by fluorescence based confocal microscopic analysis. The class given is ADME, subcellular. The conditions noted are these: ht-29, 1.5 h. The procedure, abridged: as §1
A short description of data set [9]: Drug uptake in nucleus of dead human HT-29 cells at 50 uM after 90 mins by fluorescence based confocal microscopic analysis. Conditions: ht-29, 1.5 h. Type of data set: ADME, subcellular. An outline of the steps:
as §1

Data set [10] can be described thus: Drug uptake in human HT-29 cells assessed as increase in fluorescence intensity at 25 uM incubated for 3 hrs by flow cytometry. Type of data set: ADME, cell-based. The conditions noted are these: ht-29, 3 h.

With `COc1cccc2c1C(=O)c1c(O)c3c(c(O)c1C2=O)C[C@@](O)(/C(C)=N/OCC(=O)N[C@@H](CC(C)C)C(=O)N[C@@H](CCCNC(=N)N)C(=O)N[C@@H](CCCNC(=N)N)C(=O)N[C@@H](Cc1ccc(O)cc1)C(=O)N[C@H](C(=O)N[C@@H](Cc1cnc[nH]1)C(=O)N[C@@H](CC(C)C)C(=O)N1CCC[C@H]1C(=O)N[C@@H](Cc1ccc(O)cc1)C(=O)N[C@@H](C)C(=O)N[C@H](C(N)=O)[C@@H](C)O)C(C)C)C[C@@H]3O[C@H]1C[C@H](N)[C@H](O)[C@H](C)O1` (X1-LRRYVHLPYAT-NH2), the Drug uptake result in [1] and in data set [5] was “Not Active” each time. This molecule also yielded a Retention time in [2] of 31.2 to 31.3 min. Further, the IC50 in the data set with HT-29 is > 50 µM. Further, the Stability result in data set [3] is recorded as “Unstable”; in data set [4] it was “Stable”.
`COc1cccc2c1C(=O)c1c(O)c3c(c(O)c1C2=O)C[C@@](O)(/C(C)=N/OCC(=O)N[C@@H](CC(C)C)C(=O)N[C@@H](CCCNC(=N)N)C(=O)N[C@@H](CCCNC(=N)N)C(=O)N[C@@H](Cc1ccc(O)cc1)C(=O)N[C@H](C(=O)N[C@@H](Cc1cnc[nH]1)C(=O)N[C@@H](CC(C)C)C(=O)N[C@@H](CO)C(=O)N[C@@H](Cc1ccc(O)cc1)C(=O)N[C@@H](C)C(=O)N[C@H](C(N)=O)[C@@H](C)O)C(C)C)C[C@@H]3O[C@H]1C[C@H](N)[C@H](O)[C@H](C)O1` (X1-LRRYVHLSYAT-NH2): in data set [2], the Retention_time amounted to 28.9 min. In [6], the solubility result is “Soluble”. Besides, the Stability result in [7] and in data set [4] was “Stable” throughout. Moreover, the Drug uptake result in [8], in [9] and in data set [10] was “Active” in each case. The IC50 in the data set on HT-29 amounted to 24.8 µM.

By IC50 is commonly meant the concentration that inhibits the measured activity by half.
